This passage reports pKa and IC50 results from ChEMBL document CHEMBL1138842, “Fluorinated phenylcyclopropylamines. 2. Effects of aromatic ring substitution and of absolute configuration on inhibition of microbial tyramine oxidase” (J Med Chem, 2004).

Structures can show the parent of a compound that is named as a salt.

Data set [1] can be described thus: Ionization constant was determined. In kind it is physicochemical. An outline of the steps: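 Determined by pH-metric titration in 0.1 M KNO₃ at 21 °C.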
Data set [2] can be described thus: Inhibitory concentration against tyramine oxidase of Arthrobacter spp.; Not determined.
The nature of data set [3]: Inhibitory concentration against tyramine oxidase of Arthrobacter spp.; Irreversible inhibition.
Data set [4] is described as follows: Inhibitory concentration against tyramine oxidase of Arthrobacter spp.; Competitive inhibition.
Data set [5] addresses T1, Amine oxidase [flavin-containing] A (Homo sapiens, UniProt P21397).
T1 sequence (P21397 whole entry): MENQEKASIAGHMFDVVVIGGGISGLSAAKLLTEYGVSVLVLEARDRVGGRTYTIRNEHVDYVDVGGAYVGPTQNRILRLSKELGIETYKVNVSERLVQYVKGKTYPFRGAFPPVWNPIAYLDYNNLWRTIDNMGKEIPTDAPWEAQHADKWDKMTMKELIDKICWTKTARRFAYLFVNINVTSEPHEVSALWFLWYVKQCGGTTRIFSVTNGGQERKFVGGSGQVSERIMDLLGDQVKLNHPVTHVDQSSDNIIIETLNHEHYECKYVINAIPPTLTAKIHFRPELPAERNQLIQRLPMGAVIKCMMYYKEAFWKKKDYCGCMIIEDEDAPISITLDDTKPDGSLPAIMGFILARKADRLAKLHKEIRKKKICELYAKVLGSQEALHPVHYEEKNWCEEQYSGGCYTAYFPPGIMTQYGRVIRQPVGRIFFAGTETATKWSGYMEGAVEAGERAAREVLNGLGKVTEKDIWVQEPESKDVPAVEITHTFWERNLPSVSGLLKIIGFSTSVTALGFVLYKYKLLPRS
As to the kind of experiment: Inhibitory concentration for human liver monoamine oxidase A.

Data set [6] deals with T2, Amine oxidase [flavin-containing] B (Homo sapiens, UniProt P27338).
T2 sequence (P27338 whole entry): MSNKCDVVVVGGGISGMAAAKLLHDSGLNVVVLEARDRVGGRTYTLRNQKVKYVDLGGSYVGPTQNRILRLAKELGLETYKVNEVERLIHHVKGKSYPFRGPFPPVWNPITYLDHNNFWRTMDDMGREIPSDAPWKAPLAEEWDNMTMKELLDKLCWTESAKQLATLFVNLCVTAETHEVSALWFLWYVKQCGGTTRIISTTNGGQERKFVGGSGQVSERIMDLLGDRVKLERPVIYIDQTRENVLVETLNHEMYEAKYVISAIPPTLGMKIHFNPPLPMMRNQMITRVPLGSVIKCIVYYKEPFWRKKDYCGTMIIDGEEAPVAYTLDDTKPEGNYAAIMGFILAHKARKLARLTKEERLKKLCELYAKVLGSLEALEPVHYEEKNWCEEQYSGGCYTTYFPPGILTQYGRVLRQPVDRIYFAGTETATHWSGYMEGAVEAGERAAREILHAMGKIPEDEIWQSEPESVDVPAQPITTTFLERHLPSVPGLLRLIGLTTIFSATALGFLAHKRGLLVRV
In words: Inhibitory concentration for human liver monoamine oxidase B.

Data set [7] is described as follows: Inhibition concentration against tyramine oxidase of Arthrobacter spp.; Partially irreversible inhibition.

As usually defined, the pKa is the pH at which an ionisable group is half protonated. The term IC50 denotes the midpoint of a concentration-inhibition curve. A higher IC50 goes with lower potency. Consider `Cc1ccc([C@@]2(F)C[C@@H]2N)cc1`, for which, in data set [1] (read-out: pKa), the pKa turned out to be 7.04. For the same compound, the IC50 in data set [2] came to 51 µM.

Consider `NC1CC1c1ccccc1` (stereo not drawn), for which the IC50 in data set [3] stood at 33 µM. Also, the pKa in data set [1] (read-out: pKa) was found to be 8.5.

In the case of `N[C@@H]1C[C@]1(F)c1ccc(F)cc1` (relative stereo), the pKa in data set [1] (read-out: pKa) came to 7.31. The same compound returned an IC50 in data set [4] of 8.1 µM.

For `Cc1ccc([C@@]2(F)C[C@H]2N)cc1` (relative stereo), the pKa in data set [1] (read-out: pKa) came out at 7.41. In addition, the values for the IC50 in data set [5], in data set [4] and in data set [6] were 6.7 µM, 0.39 µM and 6.7 µM, respectively.

As to `N[C@@H]1C[C@]1(F)c1ccccc1` (relative stereo), the pKa in data set [1] (read-out: pKa) worked out at 6.98. In addition, the IC50 in data set [7] was 190 µM.

For the compound `N[C@H]1C[C@]1(F)c1ccccc1` (relative stereo), the pKa in data set [1] (read-out: pKa) is 7.35. In data set [4], the IC50 came out at 3.6 µM.

`N[C@H]1C[C@]1(F)c1ccc(F)cc1` (relative stereo): the pKa in data set [1] (read-out: pKa) came to 6.88. The IC50 in data set [7] was found to be 75 µM.

For `N[C@@H]1C[C@H]1c1ccccc1` (relative stereo) [TRANYLCYPROMINE HYDROCHLORIDE], the pKa in data set [1] (read-out: pKa) was determined as 8.47. This compound also had an IC50 in data set [4] of 35 µM.

As to `Cl.NC1CC1(F)c1ccc(Cl)cc1` (stereo in doubt), the pKa in data set [1] is listed as 6.81. In data set [7], this compound came in with a half-maximal inhibitory concentration (IC50) of 89 µM.

`NC1CC1(F)c1ccc(Cl)cc1` (trans isomer): the pKa in data set [1] (read-out: pKa) worked out at 7.19. For the same compound, the IC50 in data set [4] amounted to 3.7 µM.

`NNC(N)=O` [HYDRAZINECARBOXAMIDE] came in with a half-maximal inhibitory concentration (IC50) in data set [5] of 6.7 µM.
